Results from ChEMBL document CHEMBL1154734, “Small-sized human immunodeficiency virus type-1 protease inhibitors containing allophenylnorstatine to explore the S2' pocket” (J Med Chem, 2009).
In brackets after ≈: the same amount, converted by molar mass.

Assays:
[1] = molecular target: Protease (Human immunodeficiency virus 1) (UniProt Q9YQ12); test: Inhibition of HIV1 recombinant protease at 50 nM after 15 mins by fluorescence assay
Method in brief: (§1)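 Recombinant HIV-1 protease was assayed in MES–NaOH pH 5.5 with DTT, EDTA and NaCl, with inhibitor at 50 nM final (500 nM DMSO stock). The substrate was H-Lys-Ala-Arg-Val-Tyr-Phe(p-NO2)-Glu-Ala-Nle-NH2, and the reaction ran 15 min at 37 °C. It was stopped with 1 N HCl. The N-terminal fragment was quantified by RP-HPLC with fluorescence at ex 275/em 305 nm.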

[2] = system: Human immunodeficiency virus 1; test: Antiviral activity against HIV1 pNL4-3 infected in human MT4 cells assessed as inhibition of virus-induced cytopathic effect after 5 days by MTT assay in absence of human serum; type: functional, organism-based; conditions: Human immunodeficiency virus 1, pNL4-3, MT4, 120 h
Method in brief: (§2)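 HIV-1 (IIIB or pNL4-3) inoculated into MT-4 cells. Cultures were treated with an equal volume of a 1% DMSO solution of compound at several concentrations plus 10% fetal bovine serum, then incubated 5 days at 37 °C in CO2, in triplicate. After MTT, optical density gave the percent cytopathic effect reduction. EC50 was fitted to a median-effect equation.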

[3] = system: Human immunodeficiency virus 1; test: Antiviral activity against HIV1 pNL4-3 infected in human MT4 cells assessed as inhibition of virus-induced cytopathic effect after 5 days by MTT assay in presence of 50% human serum; type: functional, organism-based; conditions: Human immunodeficiency virus 1, pNL4-3, MT4, 120 h
Method in brief: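 MT-4 cells were infected with wild-type HIV-1 (IIIB or pNL4-3) in the presence of 50% human serum. Compound was added at several concentrations from a 1% DMSO solution, and cells were incubated 5 days at 37 °C in triplicate. Cytopathic effect reduction was read by MTT optical density, and EC50 was derived from a median-effect equation fit.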

[4] = system: Human immunodeficiency virus 1; test: Ratio of EC50 for HIV1 pNL4-3 infected in human MT4 cells in presence of 50% human serum to EC50 for HIV1 pNL4-3 infected in human MT4 cells in absence of human serum; type: functional
Method in brief: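 HIV-1 pNL4-3 was inoculated into MT-4 cells, then test compound was added at several concentrations in 1% DMSO with 10% FBS. Cultures were incubated 5 days at 37 °C in CO2, in triplicate, and the cytopathic effect was read by MTT optical density. EC50 was fitted to a median-effect equation with and without 50% human serum. The serum binding effect is their ratio.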

[5] = Aqueous solubility in 0.1% TFA after 30 mins by RP-HPLC analysis; type: physicochemical; conditions: 0.1% TFA in water
[6] = molecular target: Protease (Human immunodeficiency virus 1) (UniProt Q9YQ12); test: Inhibition of HIV1 recombinant protease at 1 nM after 3 hrs by fluorescence assay
[7] = molecular target: Protease (Human immunodeficiency virus 1, UniProt Q9YQ12); test: Inhibition of HIV1 recombinant protease after 15 mins by fluorescence assay
[8] = system: Human immunodeficiency virus 1; test: Antiviral activity against HIV1 3B infected in human MT4 cells assessed as inhibition of virus-induced cytopathic effect after 5 days by MTT assay; type: functional, organism-based; conditions: Human immunodeficiency virus 1, 3B, MT4, 120 h; method in brief: as §2
[9] = system: Human immunodeficiency virus 1; test: Antiviral activity against HIV1 pNL4-3 infected in human MT4 cells assessed as inhibition of virus-induced cytopathic effect after 5 days by MTT assay; type: functional, organism-based; conditions: Human immunodeficiency virus 1, pNL4-3, MT4, 120 h; method in brief: as §2
[10] = system: Human immunodeficiency virus 1; test: Antiviral activity against indinavir-resistant HIV1 harboring L10R/M46I/L63P/V82T/I84V mutant protease infected in human MT4 cells assessed as inhibition of virus-induced cytopathic effect after 5 days by MTT assay; type: functional, organism-based; conditions: Human immunodeficiency virus 1, MT4, 120 h
Method in brief: (§3)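 MT-4 cells inoculated with HIV-1 wild-type pNL4-3 or indinavir-resistant IND-R, then given an equal volume of compound in 1% DMSO at several concentrations with 10% fetal bovine serum. Incubated 5 days at 37 °C in CO2, in triplicate. MTT read-out by optical density gave percent cytopathic-effect reduction; EC50 was fitted to a median-effect equation.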

[11] = system: Human immunodeficiency virus 1; test: Fold resistance, ratio of EC50 for indinavir-resistant HIV1 harboring L10R/M46I/L63P/V82T/I84V mutant protease infected in human MT4 cells to EC50 for HIV1 pNL4-3 infected in human MT4 cells; type: functional; method in brief: as §3
[12] = system: Human immunodeficiency virus; test: Inhibition of recombinant HIV protease at 50 nM after 15 mins by fluorescence assay; method in brief: as §1

Chain of Protease (Human immunodeficiency virus 1) (Q9YQ12 as listed by the source): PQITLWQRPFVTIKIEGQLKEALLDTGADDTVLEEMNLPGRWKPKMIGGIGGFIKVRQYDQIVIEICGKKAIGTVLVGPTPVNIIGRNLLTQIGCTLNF
Chain of Protease (Q9YQ12 whole entry): as the sequence (Q9YQ12 as listed by the source) above

Row | inhibition [1] [%] | solubility at 0.5 h [5] [µg/mL] | Ki [7] [nM] | inhibition [12] [%] | Compound | EC50 [2] [nM] | EC50 [3] [nM] | Ratio EC50 [4] | inhibition [6] [%] | EC50 [8] [nM] | EC50 [9] [nM] | EC50 [10] [nM] | Ratio EC50 [11]
1 | 98 | 8480 (≈ 14.9 mM) | – | – | C=C(C)CNC(=O)[C@H]1N(C(=O)[C@@H](O)[C@H](Cc2ccccc2)NC(=O)COc2c(C)cc(N)cc2C)CSC1(C)C | 10 | 82 | 8.2 | 43 | – | – | – | –
2 | 99 | – | 0.0024 | – | Cc1cccc(C)c1CNC(=O)[C@H]1N(C(=O)[C@@H](O)[C@H](Cc2ccccc2)NC(=O)c2cccc(O)c2C)CSC1(C)C | – | – | – | 82 | – | – | – | –
3 | – | – | – | 82 | Cc1c(O)cccc1C(=O)N[C@@H](Cc1ccccc1)[C@H](O)C(=O)N1CSC(C)(C)[C@H]1C(=O)NC(C)(C)c1ccccc1 | – | – | – | – | 123 | – | – | –
4 | 98 | – | 0.19 | – | C=C(C)CNC(=O)[C@H]1N(C(=O)[C@@H](O)[C@H](Cc2ccccc2)NC(=O)c2cccc(O)c2C)CSC1(C)C | – | – | – | – | – | 17 | – | –

Row | Compound | inhibition [1] [%] | solubility at 0.5 h [5] [µg/mL] | Ki [7] [nM] | inhibition [12] [%] | EC50 [2] [nM] | EC50 [3] [nM] | Ratio EC50 [4] | inhibition [6] [%] | EC50 [8] [nM] | EC50 [9] [nM] | EC50 [10] [nM] | Ratio EC50 [11]
5 | Cc1ccccc1CNC(=O)[C@H]1N(C(=O)[C@@H](O)[C@H](Cc2ccccc2)NC(=O)c2cccc(O)c2C)CSC1(C)C | 99 | – | 0.031 | – | – | – | – | 72 | 33 | 60 | 100 | 1.7
6 | Cc1c(O)cccc1C(=O)N[C@@H](Cc1ccccc1)[C@H](O)C(=O)N1CSC(C)(C)[C@H]1C(=O)NCc1c(F)cccc1Cl | 97 | – | – | – | – | – | – | 50 | 32 | 25 | 157 | 6.3
